Source: ChEMBL document CHEMBL3112486, “Novel class of benzoic acid ester derivatives as potent PDE4 inhibitors for inhaled administration in the treatment of respiratory diseases” (J Med Chem, 2014)

Legend:
Phosphodiesterase 4 [1] = target: T1, Phosphodiesterase 4 (Homo sapiens, UniProt P27815+Q08499+Q07343+Q08493); test: Inhibition of PDE4 isolated from human U937 cells assessed as […] by LANCE assay; type: cell-free; details: u-937
Phosphodiesterase 4 [2] = target: T1, Phosphodiesterase 4; test: Inhibition of PDE4 activity in human PBMC assessed as inhibition of LPS-induced TNFalpha release after 18 hrs by ELISA
Procedure, shortened: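 Human PBMCs plated at 10^5 cells/well in RPMI 1640 without phenol red plus 10% FBS, at 37 °C, 5% CO2. Compound added at 10^-15 to 10^-6 M (final DMSO 0.2%), with E. coli LPS at 3 ng/mL final, for 18 h. TNFα in supernatant measured by paired-antibody ELISA. IC50 from four-parameter logistic nonlinear regression, reported with 95% confidence intervals.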

[3] = n-Octanol-buffer partition coefficient, log D of the compound at pH 7.4 by shake-flask method

| Compound | IC50 (Phosphodiesterase 4 [1]) [nM] | IC50 (Phosphodiesterase 4 [2]) [nM] | logD [3] |
| --- | --- | --- | --- |
| COc1ccc(C(=O)O[C@@H](Cc2c(Cl)c[n+]([O-])cc2Cl)c2ccc(OC(F)F)c(OCC3CC3)c2)cc1OC | 0.07 | 0.12 | – |
| COc1ccc(C(=O)O[C@@H](Cc2c(Cl)c[n+]([O-])cc2Cl)c2ccc(OC(F)F)c(OCC3CC3)c2)cc1NC(C)=O | 0.08 | 0.67 | – |
| Cc1ccc(C(=O)O[C@@H](Cc2c(Cl)c[n+]([O-])cc2Cl)c2ccc(OC(F)F)c(OCC3CC3)c2)cc1NS(C)(=O)=O | 0.03 | 0.96 | – |
| COc1ccc(C(=O)O[C@@H](Cc2c(Cl)c[n+]([O-])cc2Cl)c2ccc(OC(F)F)c(OCC3CC3)c2)c(NS(C)(=O)=O)c1 | 0.73 | > 60 | – |
| CS(=O)(=O)Nc1cccc(C(=O)O[C@@H](Cc2c(Cl)c[n+]([O-])cc2Cl)c2ccc(OC(F)F)c(OCC3CC3)c2)c1OCC1CC1 | 0.18 | 1.31 | – |
| COc1cc(C(=O)O[C@@H](Cc2c(Cl)c[n+]([O-])cc2Cl)c2ccc(OC(F)F)c(OCC3CC3)c2)ccc1NS(C)(=O)=O | 0.06 | 0.38 | – |
| O=C(O[C@@H](Cc1c(Cl)c[n+]([O-])cc1Cl)c1ccc(OC(F)F)c(OCC2CC2)c1)c1ccc(CO)c(OCC2CC2)c1 | 0.08 | 0.69 | – |
| COc1cc(NS(C)(=O)=O)ccc1C(=O)O[C@@H](Cc1c(Cl)c[n+]([O-])cc1Cl)c1ccc(OC(F)F)c(OCC2CC2)c1 | 0.06 | 0.43 | – |
| CS(=O)(=O)Nc1ccc(C(=O)O[C@@H](Cc2c(Cl)c[n+]([O-])cc2Cl)c2ccc(OC(F)F)c(OCC3CC3)c2)cc1CO | 0.03 | 1.05 | – |
| COc1ccc(C(=O)O[C@@H](Cc2c(Cl)c[n+]([O-])cc2Cl)c2ccc(OC(F)F)c(OCC3CC3)c2)cc1Oc1ccccc1 | 0.21 | 1.36 | – |
| O=C(O[C@@H](Cc1c(Cl)c[n+]([O-])cc1Cl)c1ccc(OC(F)F)c(OCC2CC2)c1)c1ccc(Cl)cc1 | 0.16 | 1.85 | – |
| O=C(O[C@@H](Cc1c(Cl)c[n+]([O-])cc1Cl)c1ccc(OC(F)F)c(OCC2CC2)c1)c1ccc(O)c(OCC2CC2)c1 | 0.04 | 0.85 | – |
| Nc1ccc(C(=O)O[C@@H](Cc2c(Cl)c[n+]([O-])cc2Cl)c2ccc(OC(F)F)c(OCC3CC3)c2)cc1OCC1CC1 | 0.09 | 0.11 | – |
| CN(C)c1ccc(C(=O)O[C@@H](Cc2c(Cl)c[n+]([O-])cc2Cl)c2ccc(OC(F)F)c(OCC3CC3)c2)cc1OCC1CC1 | 0.31 | 0.63 | – |
| COc1ccc(NS(C)(=O)=O)c(C(=O)O[C@@H](Cc2c(Cl)c[n+]([O-])cc2Cl)c2ccc(OC(F)F)c(OCC3CC3)c2)c1 | 0.4 | > 60 | – |
| COc1ccc(C(=O)O[C@@H](Cc2c(Cl)c[n+]([O-])cc2Cl)c2ccc(OC(F)F)c(OCC3CC3)c2)cc1O | 0.08 | 0.75 | – |
| COc1ccc(C(=O)O[C@@H](Cc2c(Cl)c[n+]([O-])cc2Cl)c2ccc(OC(F)F)c(OCC3CC3)c2)cc1OC(C)=O | 0.05 | 0.96 | – |
| Cc1ccc(C(=O)O[C@@H](Cc2c(Cl)c[n+]([O-])cc2Cl)c2ccc(OC(F)F)c(OCC3CC3)c2)cc1 | 0.1 | 0.66 | – |
| [O-][n+]1cc(Cl)c(C[C@H](O)c2ccc(OC(F)F)c(OCC3CC3)c2)c(Cl)c1 | 9.44 | 479 | – |
| COc1ccc(C(=O)O[C@@H](Cc2c(Cl)c[n+]([O-])cc2Cl)c2ccc(OC(F)F)c(OCC3CC3)c2)cc1NS(C)(=O)=O | 0.04 | 0.06 | – |
| Cc1cc(C(=O)O[C@@H](Cc2c(Cl)c[n+]([O-])cc2Cl)c2ccc(OC(F)F)c(OCC3CC3)c2)ccc1NS(C)(=O)=O | 0.05 | 0.41 | – |
| COc1cccc(NS(C)(=O)=O)c1C(=O)O[C@@H](Cc1c(Cl)c[n+]([O-])cc1Cl)c1ccc(OC(F)F)c(OCC2CC2)c1 | 6.83 | > 60 | – |
| O=C(O[C@@H](Cc1c(Cl)c[n+]([O-])cc1Cl)c1ccc(OC(F)F)c(OCC2CC2)c1)c1ccccc1 | 0.072 | 1.71 | – |
| O=C(Cc1ccccc1)OC(Cc1c(Cl)cncc1Cl)c1ccc(OC(F)F)c(OCC2CC2)c1 (racemic) | 1.06 | – | – |
| O=C(O[C@H](Cc1c(Cl)cncc1Cl)c1ccc(OC(F)F)c(OCC2CC2)c1)c1ccc(OC(F)F)c(OCC2CC2)c1 | 44 | – | – |
| O=C(O[C@H](Cc1c(Cl)c[n+]([O-])cc1Cl)c1ccc(OC(F)F)c(OCC2CC2)c1)c1ccc(OC(F)F)c(OCC2CC2)c1 | 2.43 | – | – |
| CS(=O)(=O)Nc1cc(C(=O)O[C@@H](Cc2c(Cl)c[n+]([O-])cc2Cl)c2ccc(OC(F)F)c(OCC3CC3)c2)ccc1OCc1ccccc1 | 0.32 | 0.53 | – |

| Compound | IC50 (Phosphodiesterase 4 [1]) [nM] | IC50 (Phosphodiesterase 4 [2]) [nM] | logD [3] |
| --- | --- | --- | --- |
| COc1ccc(C(=O)O[C@@H](Cc2c(Cl)c[n+]([O-])cc2Cl)c2ccc(OC(F)F)c(OCC3CC3)c2)cc1OCC1CC1 | 0.05 | 0.04 | – |
| O=C(O[C@@H](Cc1c(Cl)cncc1Cl)c1ccc(OC(F)F)c(OCC2CC2)c1)c1ccc(OC(F)F)c(OCC2CC2)c1 | 1.9 | – | – |
| COc1cc(NS(C)(=O)=O)cc(C(=O)O[C@@H](Cc2c(Cl)c[n+]([O-])cc2Cl)c2ccc(OC(F)F)c(OCC3CC3)c2)c1 | 0.17 | 0.13 | – |
| CS(=O)(=O)Nc1cc(OCC2CC2)cc(C(=O)O[C@@H](Cc2c(Cl)c[n+]([O-])cc2Cl)c2ccc(OC(F)F)c(OCC3CC3)c2)c1 | 0.06 | 0.92 | – |
| O=C(O/C(=C\c1c(Cl)cncc1Cl)c1ccc(OC(F)F)c(OCC2CC2)c1)c1ccc(OC(F)F)c(OCC2CC2)c1 | 1.18 | – | – |
| O=C(O[C@@H](Cc1c(Cl)c[n+]([O-])cc1Cl)c1ccc(OC(F)F)c(OCC2CC2)c1)c1ccc([N+](=O)[O-])c(OCC2CC2)c1 | 0.21 | 0.69 | – |
| O=C(O[C@@H](Cc1c(Cl)c[n+]([O-])cc1Cl)c1ccc(OC(F)F)c(OCC2CC2)c1)c1ccc(C(F)(F)F)cc1 | 0.2 | 21 | – |
| Cc1ccc(O)c(C(=O)N[C@H]2CC[C@@H](NC(=O)c3cc(F)cnc3Oc3ccc(F)c(F)c3)CC2)c1 [UK-500001] | – | – | 4.27 |
| COc1ccc(C(=O)O[C@@H](Cc2c(Cl)c[n+]([O-])cc2Cl)c2ccc(OC(F)F)c(OCC3CC3)c2)cc1S(=O)(=O)N(C)C | 0.03 | 1.85 | – |
| CCCC(=O)OC(Cc1c(Cl)cncc1Cl)c1ccc(OC(F)F)c(OCC2CC2)c1 (racemic) | 1.74 | – | – |
| CS(=O)(=O)Nc1ccc(C(=O)O[C@@H](Cc2c(Cl)c[n+]([O-])cc2Cl)c2ccc(OC(F)F)c(OCC3CC3)c2)cc1OCc1ccccc1 | 0.56 | 0.99 | – |
| O=C(O[C@@H](Cc1c(Cl)c[n+]([O-])cc1Cl)c1ccc(OC(F)F)c(OCC2CC2)c1)c1ccc(OC(F)F)c(OCC2CC2)c1 | 0.22 | 1.1 | – |
| O=C(O[C@@H](Cc1c(Cl)c[n+]([O-])cc1Cl)c1ccc(OC(F)F)c(OCC2CC2)c1)c1ccc(C(=O)O)c(OCC2CC2)c1 | 0.05 | 0.3 | – |
| CNS(=O)(=O)c1cc(C(=O)O[C@@H](Cc2c(Cl)c[n+]([O-])cc2Cl)c2ccc(OC(F)F)c(OCC3CC3)c2)ccc1OC | 0.03 | 0.25 | – |
| O=C(O[C@@H](Cc1c(Cl)c[n+]([O-])cc1Cl)c1ccc(OC(F)F)c(OCC2CC2)c1)c1ccc(NS(=O)(=O)C2CC2)c(OCC2CC2)c1 | 0.15 | 0.34 | – |
| O=C(CCCc1ccccc1)OC(Cc1c(Cl)cncc1Cl)c1ccc(OC(F)F)c(OCC2CC2)c1 (racemic) | 1.34 | – | – |
| COc1ccc(C(=O)O[C@@H](Cc2c(Cl)c[n+]([O-])cc2Cl)c2ccc(OC(F)F)c(OCC3CC3)c2)cc1 | 0.14 | 0.47 | – |
| CS(=O)(=O)Nc1ccc(OCC2CC2)c(C(=O)O[C@@H](Cc2c(Cl)c[n+]([O-])cc2Cl)c2ccc(OC(F)F)c(OCC3CC3)c2)c1 | 0.4 | 4.9 | – |
| N#Cc1ccc(C(=O)O[C@@H](Cc2c(Cl)c[n+]([O-])cc2Cl)c2ccc(OC(F)F)c(OCC3CC3)c2)cc1 | 0.41 | 2.1 | – |
| COc1ccc(NS(C)(=O)=O)cc1C(=O)O[C@@H](Cc1c(Cl)c[n+]([O-])cc1Cl)c1ccc(OC(F)F)c(OCC2CC2)c1 | 0.04 | 0.89 | – |
| CC(=O)Nc1ccc(C(=O)O[C@@H](Cc2c(Cl)c[n+]([O-])cc2Cl)c2ccc(OC(F)F)c(OCC3CC3)c2)cc1OCC1CC1 | 0.24 | 0.21 | – |
| CS(=O)(=O)Nc1ccc(C(=O)O[C@@H](Cc2c(Cl)c[n+]([O-])cc2Cl)c2ccc(OC(F)F)c(OCC3CC3)c2)c(OCC2CC2)c1 | 0.26 | 1.96 | – |
| O=C(OC(Cc1c(Cl)cncc1Cl)c1ccc(OC(F)F)c(OCC2CC2)c1)c1ccccc1 (racemic) | 1.14 | – | – |
| CS(=O)(=O)Nc1ccc(C(=O)O[C@@H](Cc2c(Cl)c[n+]([O-])cc2Cl)c2ccc(OC(F)F)c(OCC3CC3)c2)cc1 | 0.05 | 0.13 | – |
| CC(=O)OC(Cc1c(Cl)cncc1Cl)c1ccc(OC(F)F)c(OCC2CC2)c1 (racemic) | 4.09 | – | – |
| CS(=O)(=O)Nc1cc(C(=O)O[C@@H](Cc2c(Cl)c[n+]([O-])cc2Cl)c2ccc(OC(F)F)c(OCC3CC3)c2)ccc1OCC1CC1 | 0.13 | 0.12 | – |
